Drawing on ChEMBL document CHEMBL1142013, “Tryptamine and homotryptamine-based sulfonamides as potent and selective inhibitors of 15-lipoxygenase” (Bioorg Med Chem Lett, 2005), this text covers IC50 for 25 molecules.

Some results are limits rather than exact numbers.

Assay [1] addresses T1, Polyunsaturated fatty acid lipoxygenase ALOX15 (Oryctolagus cuniculus, UniProt P12530).
T1 sequence (P12530 whole entry): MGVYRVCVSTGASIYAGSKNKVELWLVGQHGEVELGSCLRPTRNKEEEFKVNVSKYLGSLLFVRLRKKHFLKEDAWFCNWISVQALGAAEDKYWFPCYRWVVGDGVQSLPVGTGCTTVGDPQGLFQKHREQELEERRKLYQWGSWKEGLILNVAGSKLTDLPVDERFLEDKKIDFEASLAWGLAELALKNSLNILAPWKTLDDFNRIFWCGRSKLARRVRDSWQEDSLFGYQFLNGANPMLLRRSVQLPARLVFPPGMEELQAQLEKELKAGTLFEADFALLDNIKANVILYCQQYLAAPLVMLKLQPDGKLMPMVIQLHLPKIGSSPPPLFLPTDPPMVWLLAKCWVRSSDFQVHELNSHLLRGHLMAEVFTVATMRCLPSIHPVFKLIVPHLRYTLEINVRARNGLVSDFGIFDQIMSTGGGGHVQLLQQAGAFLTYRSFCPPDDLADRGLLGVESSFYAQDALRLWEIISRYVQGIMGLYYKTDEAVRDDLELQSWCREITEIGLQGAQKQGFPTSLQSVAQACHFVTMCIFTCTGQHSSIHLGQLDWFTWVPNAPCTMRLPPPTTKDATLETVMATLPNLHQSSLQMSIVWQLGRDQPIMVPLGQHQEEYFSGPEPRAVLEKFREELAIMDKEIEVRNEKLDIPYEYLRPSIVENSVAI
As to the kind of experiment: Inhibitory concentration against rabbit reticulocyte 15-lipoxygenase with substrate arachidonic acid. The gist of the method: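 Purified rabbit reticulocyte 15-LO, isolated from phenylhydrazine-treated rabbits, with arachidonic acid as the substrate. IC50 comes from a colorimetric read-out in which the 15-HPETE product oxidizes Fe²⁺ under mildly acidic conditions. Many values were also verified by the spectrophotometric diene-formation rate (A₂₃₄).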

For assay [2], the target named is T2, Polyunsaturated fatty acid lipoxygenase ALOX12 (Homo sapiens, UniProt P18054).
T2 sequence (P18054 whole entry): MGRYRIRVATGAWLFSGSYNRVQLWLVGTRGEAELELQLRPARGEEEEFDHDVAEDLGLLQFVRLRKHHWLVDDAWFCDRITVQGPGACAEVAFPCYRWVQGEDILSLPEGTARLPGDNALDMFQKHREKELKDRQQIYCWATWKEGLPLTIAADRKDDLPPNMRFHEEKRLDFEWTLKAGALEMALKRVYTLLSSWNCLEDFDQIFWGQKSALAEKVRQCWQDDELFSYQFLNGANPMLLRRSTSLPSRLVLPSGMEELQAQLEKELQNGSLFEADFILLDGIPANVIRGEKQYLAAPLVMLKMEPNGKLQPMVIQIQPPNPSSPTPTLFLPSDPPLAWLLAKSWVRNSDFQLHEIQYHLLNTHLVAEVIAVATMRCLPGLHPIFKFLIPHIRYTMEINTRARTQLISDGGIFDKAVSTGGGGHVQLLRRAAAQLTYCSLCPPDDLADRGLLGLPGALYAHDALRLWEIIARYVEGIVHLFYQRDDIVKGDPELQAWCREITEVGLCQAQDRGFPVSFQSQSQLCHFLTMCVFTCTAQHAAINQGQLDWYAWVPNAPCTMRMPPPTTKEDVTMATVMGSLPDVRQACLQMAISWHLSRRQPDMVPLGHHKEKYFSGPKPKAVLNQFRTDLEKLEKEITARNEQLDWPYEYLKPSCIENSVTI
The assay is described as follows: Inhibitory concentration against human platelet-derived 12-lipoxygenase.

Assay [3] deals with T1, Polyunsaturated fatty acid lipoxygenase ALOX15. The assay is described as follows: Inhibitory concentration against isolated rabbit reticulocyte 15-lipoxygenase measured in the presence of linoleic acid. In outline: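 15-LO was purified from reticulocytes of phenylhydrazine-treated rabbits. Linoleic acid was the substrate. In a colorimetric assay, the 13-HPODE product oxidizes Fe²⁺ under mildly acidic conditions, and IC50 is derived from this. Many values were also checked spectrophotometrically by the rate of diene formation (A₂₃₄).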

Assay [4] deals with T3, Polyunsaturated fatty acid 5-lipoxygenase (Homo sapiens, UniProt P09917).
T3 sequence (P09917 whole entry): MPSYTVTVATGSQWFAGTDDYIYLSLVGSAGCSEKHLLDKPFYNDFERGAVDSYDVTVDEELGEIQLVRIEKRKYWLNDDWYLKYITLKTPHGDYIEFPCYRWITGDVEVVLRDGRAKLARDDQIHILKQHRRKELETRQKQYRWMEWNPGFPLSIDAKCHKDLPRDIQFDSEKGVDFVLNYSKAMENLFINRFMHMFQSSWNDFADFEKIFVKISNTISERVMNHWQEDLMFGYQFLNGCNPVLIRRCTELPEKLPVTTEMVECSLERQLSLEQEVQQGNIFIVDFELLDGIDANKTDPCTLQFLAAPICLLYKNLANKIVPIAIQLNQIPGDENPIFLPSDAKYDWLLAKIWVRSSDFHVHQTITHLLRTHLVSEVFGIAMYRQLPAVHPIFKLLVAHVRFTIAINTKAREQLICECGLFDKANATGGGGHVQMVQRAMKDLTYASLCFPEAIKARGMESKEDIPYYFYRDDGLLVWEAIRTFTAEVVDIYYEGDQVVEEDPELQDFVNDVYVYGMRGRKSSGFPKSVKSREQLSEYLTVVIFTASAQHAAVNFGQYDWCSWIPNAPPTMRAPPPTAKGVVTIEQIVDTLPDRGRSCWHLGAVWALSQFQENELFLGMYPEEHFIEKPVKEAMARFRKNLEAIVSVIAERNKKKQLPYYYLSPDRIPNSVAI
As to the kind of experiment: Inhibitory concentration against human 5-lipoxygenase. The gist of the method:
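Recombinant human 5-LO enzyme. Inhibition was followed by oxidation of arachidonic acid as the substrate. IC50 values were determined.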

Take `CCCCCc1ccc(S(=O)(=O)NCCc2c(-c3ccc(OC)cc3)[nH]c3ccccc23)cc1`: the IC50 is 164 nM in assay [1], over 10000 nM in assay [2], 37 nM in assay [3] and 8900 nM in assay [4].

As to `CCCCCc1ccc(S(=O)(=O)NCCCc2c[nH]c3ccccc23)cc1`, the IC50 in assay [2] is 1070 nM; in assay [4], over 10000 nM.

On to `CCCCCc1ccc(S(=O)(=O)NCCc2c(-c3ccc(Cl)cc3)[nH]c3ccccc23)cc1`, for which the IC50 in assay [1] is 120 nM; in assay [2], over 10000 nM; in assay [3], 32 nM; in assay [4] it was over 3000 nM.

On to `NNC(=O)c1ccc(S(=O)(=O)NCCc2c(-c3cc4ccccc4o3)[nH]c3ccccc23)cc1`, for which the IC50 in assay [1] is 135 nM; in assay [2], over 10000 nM; in assay [3], 89 nM; in assay [4] it was 3500 nM.

In the case of `CCCCCc1ccc(S(=O)(=O)NCCc2c(-c3ccccc3)[nH]c3ccccc23)cc1`, the IC50 in assay [1] was 140 nM; in assay [2] it was over 10000 nM; in assay [3], 62 nM; in assay [4] it was over 3000 nM.

Regarding `Cc1ccc(S(=O)(=O)NCCc2c(-c3cc4ccccc4o3)[nH]c3ccccc23)cc1`, the IC50 was 78 nM in assay [1], over 10000 nM in assay [2], 10 nM in assay [3] and over 10000 nM in assay [4].

Consider `CCCCCc1ccc(S(=O)(=O)NCCc2c(-c3ccc(OCC)cc3)[nH]c3ccccc23)cc1`, for which the results for the IC50 in assay [1] and in assay [3] were 39 nM and 11 nM, respectively.

In the case of `COc1ccc(-c2[nH]c3ccccc3c2CCNS(=O)(=O)c2ccc(C)cc2)cc1`, the half-maximal inhibitory concentration (IC50) in assay [1] worked out at 780 nM; in assay [3], 110 nM.

As for `CN(C)CCN(C)C(=O)c1ccc(S(=O)(=O)NCCc2c(-c3cc4ccccc4o3)[nH]c3ccccc23)cc1`, the values for the IC50 in assay [1] and in assay [3] were 382 nM and 76 nM, respectively.

As for `O=S(=O)(NCCCc1c(-c2cc3ccccc3o2)[nH]c2ccccc12)c1ccc(-c2ccccc2)cc1`, the IC50 in assay [1] was found to be 17 nM; in assay [3] it was 8 nM.

As to `CCCCCc1ccc(S(=O)(=O)NCCc2c(-c3cccc(C)c3)[nH]c3ccccc23)cc1`, the values for the half-inhibitory concentration (IC50) in assay [1] and in assay [3] were 58 nM and 25 nM, respectively.

For `CCCCCc1ccc(S(=O)(=O)NCCc2c[nH]c3cc(C(=O)OC)ccc23)cc1`, the results for the IC50 in assay [1] and in assay [3] were 472 nM and 236 nM, respectively.

`CCCCCc1ccc(S(=O)(=O)NCCc2c(-c3cc4ccccc4o3)[nH]c3ccccc23)cc1`: the IC50 in assay [2] and in assay [4] was over 3000 nM each time.

On to `CCc1ccc(-c2ccc(S(=O)(=O)NCCc3c[nH]c4ccccc34)cc2)cc1`, for which the results for the half-maximal inhibitory concentration (IC50) in assay [1] and in assay [3] were 470 nM and 260 nM, respectively.

On to `Cc1cccc(-c2ccc(S(=O)(=O)NCCc3c[nH]c4ccccc34)cc2)c1`, for which the IC50 in assay [1] was 320 nM; in assay [3], 450 nM.

In the case of `CCCc1ccc(S(=O)(=O)NCCc2c[nH]c3ccccc23)cc1`, the figures for the half-inhibitory concentration (IC50) in assay [1] and in assay [3] were 3200 nM and 3130 nM, respectively.

Turning to `CC(C)(C)c1ccc(-c2ccc(S(=O)(=O)NCCc3c[nH]c4ccccc34)cc2)cc1`, the IC50 in assay [1] stood at 230 nM; in assay [3], 270 nM.

Take `O=S(=O)(NCCc1c[nH]c2ccccc12)c1ccc(-c2ccccc2)cc1`: the half-maximal inhibitory concentration (IC50) came out at 4200 nM in assay [1] and 3400 nM in assay [3].

On to `CC(C)Cc1ccc(-c2ccc(S(=O)(=O)NCCc3c[nH]c4ccccc34)cc2)cc1`, for which the IC50 came to 170 nM in assay [1] and 910 nM in assay [3].

For the molecule `CCCCCc1ccc(S(=O)(=O)NCCc2c[nH]c3cc(C(=O)O)ccc23)cc1`, the IC50 was over 30000 nM in assay [1] and 24000 nM in assay [3].

As for `CCCCc1ccc(-c2ccc(S(=O)(=O)NCCc3c[nH]c4ccccc34)cc2)cc1`, the half-inhibitory concentration (IC50) in assay [1] was 200 nM; in assay [3] it was 530 nM.

Consider `Cc1ccc(S(=O)(=O)NCCc2c[nH]c3ccccc23)cc1`, for which the IC50 in assay [1] and in assay [3] was over 10000 nM each time.

For `CCCCc1ccc(S(=O)(=O)NCCc2c[nH]c3ccccc23)cc1`, the 50% inhibitory concentration (IC50) was 4000 nM in assay [1] and 3070 nM in assay [3].

Turning to `O=C(NC1CCCCC1)c1ccc(S(=O)(=O)NCCc2c(-c3cc4ccccc4o3)[nH]c3ccccc23)cc1`, the half-inhibitory concentration (IC50) stood at 34 nM in assay [1] and 12 nM in assay [3].

Take `CC(C)c1ccc(-c2ccc(S(=O)(=O)NCCc3c[nH]c4ccccc34)cc2)cc1`: the half-maximal inhibitory concentration (IC50) came to 140 nM in assay [1] and 280 nM in assay [3].

One may read the IC50 as the concentration that inhibits the measured activity by half.
